Assay outcomes (PubChem BioAssay)
hIAP act – human IAP activators, primary screen, biochemical, luminescence, uHTS; purified human IAP, CDP-Star luminescence, 30 min; stronger effect = higher value; 1 = vehicle-only enzyme, 0 = enzyme-free background; AID 2524, 2010; activation factor at 10 µM; 330,000 compounds, 0.16% hits;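 active = activation factor of the enzyme at least 2-fold when tested at 20 µM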
Target sequence (P09923 whole entry, looked up): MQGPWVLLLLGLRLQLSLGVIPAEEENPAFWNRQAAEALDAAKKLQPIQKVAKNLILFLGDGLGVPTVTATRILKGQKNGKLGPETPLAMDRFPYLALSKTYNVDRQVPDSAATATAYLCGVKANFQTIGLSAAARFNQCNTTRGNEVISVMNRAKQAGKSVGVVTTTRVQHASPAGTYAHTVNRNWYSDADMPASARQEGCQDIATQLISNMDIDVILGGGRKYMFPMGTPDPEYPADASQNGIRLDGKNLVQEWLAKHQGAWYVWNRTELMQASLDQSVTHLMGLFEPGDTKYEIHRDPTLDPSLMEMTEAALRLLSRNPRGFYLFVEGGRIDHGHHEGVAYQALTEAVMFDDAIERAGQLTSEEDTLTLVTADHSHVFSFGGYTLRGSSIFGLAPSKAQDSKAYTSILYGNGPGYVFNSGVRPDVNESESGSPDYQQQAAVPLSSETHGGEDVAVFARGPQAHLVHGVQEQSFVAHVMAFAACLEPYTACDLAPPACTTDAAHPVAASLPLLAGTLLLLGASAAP
mIAP block – inhibitors of mouse IAP, primary screen, biochemical, luminescence, uHTS | purified mouse IAP, CDP-Star luminescence, 30 min | 330,000 compounds, 0.2% hits | intestinal alkaline phosphatase [Mus musculus] | inhibition, % at 10 µM;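 active = inhibition of at least 40% at 10 µM in the primary screen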;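 note: plate controls were DMSO with enzyme for no effect and no enzyme wells for full effect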
hIAP block – human IAP inhibitors, primary screen, biochemical, luminescence, uHTS. inhibition, % at 10 µM. 330,000 compounds, 0.12% hits. Intestinal-type alkaline phosphatase (Homo sapiens), P09923. purified IAP, CDP-Star luminescence, 30 min;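 active = inhibition reaching a set limit with compound at 10 µM in the primary screen, cut at about 35% in these data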;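 note: plate controls were DMSO wells with enzyme for no effect and no-enzyme buffer wells for full effect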
bIAP inhibitor – bovine intestinal alkaline phosphatase inhibitors, primary screen, selectivity assay for TNAP inhibitor project, biochemical, bovine IAP, CDP-star luminescence; alkaline phosphatase, intestinal [Bos taurus]; purified bovine IAP, 30 min; inhibition, % at 20 µM; 190,000 tested, under 10 active;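 active = over 50% inhibition of intestinal alkaline phosphatase at 20 µM in the single-dose screen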
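Assay system – bovine IAP enzyme · Quantity – bovine IAP at 1/65,000,000 final dilution · Detection – CDP-star luminescence signal · Times – 30 min reaction at room temperature · Also added – CDP-star substrate at 30 µM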
bIAP activator – bovine intestinal alkaline phosphatase activators, primary screen, biochemical, bovine IAP, CDP-star luminescence; purified bovine IAP, 30 min; stronger effect = higher value; fold of DMSO-control signal, blank-subtracted; activation factor at 20 µM; alkaline phosphatase, intestinal [Bos taurus]; AID 1016, 2008; 200,000 compounds, 0.17% hits;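 active = activation factor of 2 or more at 20 µM, a signal rise over negative controls twice the positive control's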
mIAP act – activators of mouse IAP, primary screen, biochemical, luminescence, uHTS; intestinal alkaline phosphatase [Mus musculus]; muIAP, CDP-Star luminescence, 30 min; stronger effect = higher value; 1 = vehicle-only enzyme signal, 0 = enzyme-free wells; 330,000 compounds, 0.24% hits; AID 2805, 2010; activation factor at 10 µM;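 active = activation factor of at least 2 at 20 µM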
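System: mouse IAP enzyme. Reagent: CDP-Star chemiluminescent phosphatase substrate. Benchmarks: DMSO wells, no-enzyme wells. Times: 30 min enzyme-substrate-compound incubation at room temperature. Detection: luminescence from enzymatic CDP-Star hydrolysis. Doses: test compounds delivered from DMSO solution.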
hIAP act conf – human IAP activators, confirmation, biochemical, luminescence, single concentration, uHTS hits; activation (%Activity, negative = activation), % at 8.3 µM; 880 compounds, 10% hits; purified IAP, CDP-Star luminescence, 30 min; stronger effect = lower value; shares compounds with hIAP act;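 active = at least twofold enzyme activation in any of six single-dose repeats, which the averaged readout prints as negative percent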
* = called active by the depositor; / = no result given. Only some compounds are listed: those with a hit (about 0.77% of all), similar ones and a draw of the others.

SMILES | hIAP act | mIAP block | hIAP block | bIAP inhibitor | bIAP activator | mIAP act | hIAP act conf
O=C(NCCCc1ccccc1)C1CC1 | 1.13 | -6.7 | -13.4 | / | / | 1.07 | /
Nc1nc(CN2CCN(Cc3ccc4c(c3)OCO4)CC2)nc(Nc2ccccc2)n1 | 2.02* | -1.3 | -101.9 | -5.1 | 1.1 | 1.01 | -1.5
CC(C)NC(=O)/C(C#N)=C\c1ccc(N(C)C)o1 | 0.649 | 14.9 | 35.1* | 40.5 | 0.6 | 0.851 | 3.8
Cc1ccc(OCCNS(=O)(=O)c2ccc(N3CCCC3=O)cc2)cc1C | 1.08 | 7.5 | -7.8 | -1.9 | 1 | 0.925 | /
CN(C(=O)c1ccccc1)C1c2c(ccc3ccccc23)OCC1CO (stereo not given) | 0.928 | 0.9 | 7.2 | / | / | 0.991 | /
COc1cccc(-c2nc(=S)c3c(n2CCCO)CCCC3)c1 | 2.38* | -14.4 | -137.7 | -2.7 | 1 | 1.14 | 1.0
CC(=O)c1cccc(NC(=O)NC2CCCc3ccccc32)c1 (stereo not given) | 0.961 | -37.9 | 3.9 | -0.4 | 1 | 1.38 | /
Cc1ccc(NC(=O)CCC(=O)NNC(=S)Nc2ccc(F)cc2F)cc1C | 2.23* | 0.1 | -122.7 | / | / | 0.999 | 6.5
Cc1cc(C(=O)NNC(=O)COc2c(C)cc(Br)cc2C)n[nH]1 | 2.21* | 21.6 | -120.5 | / | / | 0.784 | -0.1
CC(NC(=O)c1ccc2nc[nH]c2c1)c1ccccc1 (stereo not given) | 2.39* | 4.4 | -138.6 | -10.9 | 1.1 | 0.956 | -4.5
N#CCCSc1ccccc1NC(=O)c1cc(=O)c2ccccc2o1 | 1.07 | -0.5 | -7.3 | / | / | 1 | /
COc1ccc(C(=O)N2CCN(Cc3ccc(OC)c(OC)c3)CC2)cc1 | 1.21 | 2.8 | -21.2 | / | / | 0.972 | /
Cc1ccccc1OCC(=O)NCC(=O)OCC(=O)c1ccc([N+](=O)[O-])cc1 | 0.658 | -8.0 | 34.2 | / | / | 1.08 | /
O=S(=O)(NCc1cc(-c2ccccc2)no1)c1ccccc1Cl | 0.864 | 2.0 | 13.6 | 11.3 | 0.9 | 0.98 | /
CCOc1cc(C=O)cc(Br)c1OCC(=O)NCCc1ccccc1 | 0.983 | 6.6 | 1.7 | 0.7 | 1 | 0.934 | /
CCc1ccc(-n2c(SCC(=O)Nc3cc(C)[nH]n3)nc3[nH]ncc3c2=O)cc1 | 2.18* | 6.1 | -118.2 | -63.2 | 1.6 | 0.939 | -4.7
COc1cccc(NC(=S)NC2CC3CCCC(C2)N3C2CCCC2)c1 (stereo not given) | 1.24 | -30.3 | -24.4 | -22.3 | 1.2 | 1.3 | /
Cc1nc2nc(-c3cccs3)cn2nc1C | 1.03 | 10.0 | -3.2 | -6.6 | 1.1 | 0.9 | /
COc1ccc(NC(=O)C2CCN(S(=O)(=O)c3ccc(C)cc3)CC2)cc1OC | 1.12 | -22.9 | -11.8 | 8.2 | 0.9 | 1.23 | /
COc1ccc(Cl)cc1NC(=O)CCc1nnc2ccc(N3CCN(C)CC3)nn12 | 1.07 | -3.4 | -7.4 | / | / | 1.03 | /
CC(=O)Nc1ccc(S(=O)(=O)N(C)CC(=O)NNC(=O)Cc2nc3ccccc3n2C)cc1 | 2.3* | -6.4 | -130.4 | / | / | 1.06 | -50.4
COc1cccc(Cn2cccc(NC(=O)NCc3ccccc3)c2=O)c1 | 0.615 | 5.0 | 38.5* | / | / | 0.95 | 8.7
CCc1ccc(N/C(N)=N/c2nc(CSc3ncccn3)cc(=O)[nH]2)cc1 | 2.03* | -0.1 | -102.8 | -4.0 | 1 | 1 | -43.9
O=C(CNC(=S)N(CCCN1CCOCC1)Cc1cccs1)NCc1ccccc1 | 3.07* | -11.5 | -206.7 | / | / | 1.11 | 5.5
CC1Oc2ccccc2N(Cc2ccccc2F)C1=O (stereo not given) | 0.954 | 2.9 | 4.6 | 27.7 | 0.7 | 0.971 | /
SMILES | hIAP act | mIAP block | hIAP block | bIAP inhibitor | bIAP activator | mIAP act | hIAP act conf
C[C@H]1C(c2ccc(F)cc2)=NN(c2ccccc2)[C@@H]1CO | / | -59.4 | / | / | / | 1.59 | /
CCCCNCCCCOc1ccccc1 | 2.1* | -4.1 | -109.9 | 21.6 | 0.8 | 1.04 | -70.2
Nc1nnc(Cc2cccc(Br)c2)s1 | 2.06* | -2.7 | -105.8 | / | / | 1.03 | -40.5
Cc1cc(S(=O)(=O)NC2CCCCC2)ccc1OCC(=O)N1CCOCC1 | 1.13 | -10.9 | -13.2 | -8.3 | 1.1 | 1.11 | /
CCn1nc(C)c(NC(=O)CCSc2nc(-c3ccco3)cc(C(F)(F)F)n2)c1C | 0.955 | 6.3 | 4.5 | 3.7 | 1 | 0.937 | /
NCCNc1ccc(C(=O)N2c3ccccc3Sc3ccccc32)cc1[N+](=O)[O-] | 3.46* | 3.9 | -246.0 | / | / | 0.961 | -42.5
CCOC(=O)c1cnn(-c2cc(C)nc3c(-c4ccc(Cl)cc4)c(C)nn23)c1N | / | / | / | -3.9 | 1 | / | /
Cc1[nH]c2ccccc2c1SCc1n[nH]c(=S)n1C | 1.11 | -10.8 | -11.4 | / | / | 1.11 | /
S=C(NCc1ccncc1)Nc1ccc(Cl)cc1 | 2* | -7.6 | -100.5 | 6.5 | 0.9 | 1.08 | 6.6
CCS(=O)(=O)Nc1cc2c3c(c1)CCC(=O)N3CCC2 | 0.628 | 1.7 | 37.2* | / | / | 0.983 | 9.7
Cc1ccc(NC(=S)NNC(=O)c2ccccc2O)c(C)c1 | 2.25* | 14.7 | -125.1 | -52.5 | 1.5 | 0.853 | -35.5
COc1cccc(-c2nc(CS(=O)(=O)CC(=O)Nc3ccccc3C)c(C)o2)c1 | 1.32 | -3.4 | -31.9 | / | / | 1.03 | /
COC(=O)c1cc(C#N)c(Oc2ccccc2OC)nc1C | 0.638 | 5.1 | 36.2* | 3.6 | 1 | 0.949 | 20.0
Cc1cc(C)c2c3c(sc2n1)C(c1cccc(F)c1)C(C#N)=C(N)O3 (stereo not given) | 1.11 | -4.3 | -10.6 | 20.1 | 0.8 | 1.04 | /
COc1cccc(N2CC(O)=C(c3nc4ccccc4c(=O)[nH]3)C2=N)c1 | 2.12* | 8.9 | -111.7 | 0.8 | 1 | 0.911 | -54.8
CC(C)CCNC(=O)Nc1ccc2c(c1)N(C)C(=O)CS2 | 1.13 | -72.1 | -13.2 | 21.0 | 0.8 | 1.72 | /
Cc1cc(OCC(=O)NNC(=O)c2cnccn2)cc(C)c1Cl | 2.06* | 7.3 | -106.1 | / | / | 0.927 | -54.9
COc1ccc(F)cc1C(=O)C1CCCN(Cc2cnc(N3CCCC3)s2)C1 (stereo not given) | 1.25 | -0.5 | -24.8 | 1.1 | 1 | 1 | /
COc1cc(/C=C2\SC(=S)N(CCCCC(=O)O)C2=O)ccc1OS(=O)(=O)c1ccc(C)cc1 | 1.2 | 4.2 | -20.3 | / | / | 0.958 | /
C/C(=N/Nc1ccccc1[N+](=O)[O-])c1ccc([N+](=O)[O-])cc1 | 0.632 | 9.4 | 36.8* | / | / | 0.906 | -232.7*
COc1ccc(CCNC(=O)c2ccc(CNc3c(N4CCOCC4)c(=O)c3=O)cc2)cc1OC | 0.932 | 4.0 | 6.8 | 1.2 | 1 | 0.96 | /
